Data taken from ChEMBL document CHEMBL1151473, “Posaconazole activity against Candida glabrata after exposure to caspofungin or amphotericin B” (2008).
≈ marks a conversion by molar mass, not a printed value. Calls of active or inactive are those of the source. No cut-off for these calls is given here.

Key:
Nakaseomyces glabratus [1] = assay: Antifungal activity against 1.04 x 10^8 CFU Candida glabrata isolate 4293 infected in CD1 mouse assessed as reduction in fungal burden per kidney pair at 1 mg/kg/day, ip administered from day 1 to day 2 post viral challenge measured on day 3 postinfection; type: functional, organism-based
In short: (§1)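 Male CD1 mice (25 g) made neutropenic with cyclophosphamide 200 mg/kg/day ip on days −4, +1 and +4 postinfection. Infected iv with C. glabrata 4293 in 0.2 ml. Treatment began 24 h postchallenge, with 1 mg/kg/day ip in 0.2 ml. Sacrifice on day 3 or day 7. Kidney pairs homogenized; diluted and undiluted aliquots plated on Sabouraud dextrose agar for CFU. Medians reported; 7–8 mice per group.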

Nakaseomyces glabratus [2] = assay: Antifungal activity against 2.44 x 10^8 CFU Candida glabrata isolate 4293 infected in CD1 mouse assessed as reduction in fungal burden per kidney pair at 1 mg/kg/day, ip administered from day 1 to day 2 post viral challenge measured on day 3 postinfection; type: functional, organism-based; in short: as §1
Nakaseomyces glabratus [3] = assay: (§2) Antifungal activity against 2.44 x 10^8 CFU Candida glabrata isolate 4293 infected in CD1 mouse assessed as reduction in […] per kidney pair at 1 mg/kg/day, ip administered from day 1 to day 2 followed by PEG-200 infusion from day 3 to day 6 […] measured on day 7 postinfection relative to control; type: functional, organism-based; in short: as §1
Nakaseomyces glabratus [4] = assay: Antifungal activity against Candida glabrata isolate 4198 after 48 hrs by broth microdilution method; type: functional
In short: (§3)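 CLSI broth microdilution with final drug concentrations […], incubated at 35°C and read spectrophotometrically at 490 nm at 24 and 48 h. MIC is the first concentration giving 50% turbidity reduction versus control, or 90% for amphotericin B. Run in quintuplicate.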

Nakaseomyces glabratus [5] = assay: as §2, with “1.04” for “2.44”; type: functional, organism-based; in short: as §1
Nakaseomyces glabratus [6] = assay: (§4) Antifungal activity against 2.44 x 10^8 CFU Candida glabrata isolate 4293 infected in CD1 mouse assessed as inhibition of regrowth in fungal burden in kidney at 1 mg/kg/day, ip administered from day 1 to day 2 followed by PEG-200 infusion from day 3 to day 6 post viral challenge measured on day 7 postinfection; type: functional, organism-based; in short: as §1
Nakaseomyces glabratus [7] = assay: Antifungal activity against 2.44 x 10^8 CFU Candida glabrata isolate 4293 infected in CD1 mouse assessed as inhibition of regrowth in fungal burden in kidney at 1 mg/kg/day, ip administered from day 1 to day 2 post viral challenge measured on day 7 postinfection; type: functional, organism-based; in short: as §1
Candida parapsilosis [8] = assay: Antifungal activity against Candida parapsilosis ATCC 22019 after 48 hrs by broth microdilution method; type: functional; details: Lodderomyces parapsilosis, ATCC 22019, 48 h; in short: as §3
Nakaseomyces glabratus [9] = assay: Antifungal activity against Candida glabrata isolate 4205 after 48 hrs by broth microdilution method; type: functional; details: isolate 4205, 48 h; in short: as §3
Nakaseomyces glabratus [10] = assay: Antifungal activity against Candida glabrata isolate 4370 after 48 hrs by broth microdilution method; type: functional; in short: as §3
Nakaseomyces glabratus [11] = assay: as §4, with “1.04” for “2.44”; type: functional, organism-based; in short: as §1
Nakaseomyces glabratus [12] = assay: Antifungal activity against Candida glabrata isolate 4293 after 48 hrs by broth microdilution method; type: functional; in short: as §3
Nakaseomyces glabratus [13] = assay: Antifungal activity against 1.04 x 10^8 CFU Candida glabrata isolate 4293 infected in CD1 mouse assessed as inhibition of regrowth in fungal burden in kidney at 1 mg/kg/day, ip administered from day 1 to day 2 post viral challenge measured on day 7 postinfection; type: functional, organism-based; in short: as §1
Nakaseomyces glabratus [14] = assay: Antifungal activity against 2.44 x 10^8 CFU Candida glabrata isolate 4293 infected in CD1 mouse assessed as inhibition of regrowth in fungal burden in kidney at 1 mg/kg/day, ip administered from day 1 to day 2 post viral challenge measured on day 3 postinfection; type: functional, organism-based; in short: as §1
Nakaseomyces glabratus [15] = assay: Antifungal activity against Candida glabrata isolate 4293 after 24 hrs by broth microdilution method; type: functional
In short: (§5)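 CLSI broth microdilution, final drug concentrations 0.0078–8 µg/ml. Incubated at 35°C and read at 24 and 48 h by OD490. MIC is the first concentration giving 50% (azole, echinocandin) or 90% (polyene) less turbidity than the drug-free control. Quintuplicate.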

Nakaseomyces glabratus [16] = assay: Antifungal activity against Candida glabrata isolate 4205 after 24 hrs by broth microdilution method; type: functional; details: isolate 4205, 24 h; in short: as §3
Nakaseomyces glabratus [17] = assay: Antifungal activity against Candida glabrata isolate 4370 after 24 hrs by broth microdilution method; type: functional; in short: as §3
Nakaseomyces glabratus [18] = assay: Antifungal activity against 1.04 x 10^8 CFU Candida glabrata isolate 4293 infected in CD1 mouse assessed as inhibition of regrowth in fungal burden in kidney at 1 mg/kg/day, ip administered from day 1 to day 2 post viral challenge measured on day 3 postinfection; type: functional, organism-based; in short: as §1
Candida parapsilosis [19] = assay: Antifungal activity against Candida parapsilosis ATCC 22019 after 24 hrs by broth microdilution method; type: functional; details: Lodderomyces parapsilosis, ATCC 22019, 24 h; in short: as §5
Nakaseomyces glabratus [20] = assay: Antifungal activity against Candida glabrata isolate 4198 after 24 hrs by broth microdilution method; type: functional; in short: as §3

Compound	Activity (Nakaseomyces glabratus [1])	Activity (Nakaseomyces glabratus [2])	Activity (Nakaseomyces glabratus [3])	MIC (Nakaseomyces glabratus [4]) [µg/mL]	Activity (Nakaseomyces glabratus [5])	Activity (Nakaseomyces glabratus [6])	Activity (Nakaseomyces glabratus [7])	MIC (Candida parapsilosis [8]) [µg/mL]	MIC (Nakaseomyces glabratus [9]) [µg/mL]	MIC (Nakaseomyces glabratus [10]) [µg/mL]	Activity (Nakaseomyces glabratus [11])	MIC (Nakaseomyces glabratus [12]) [µg/mL]	Activity (Nakaseomyces glabratus [13])	Activity (Nakaseomyces glabratus [14])	MIC (Nakaseomyces glabratus [15]) [µg/mL]	MIC (Nakaseomyces glabratus [16]) [µg/mL]	MIC (Nakaseomyces glabratus [17]) [µg/mL]	Activity (Nakaseomyces glabratus [18])	MIC (Candida parapsilosis [19]) [µg/mL]	MIC (Nakaseomyces glabratus [20]) [µg/mL]
C[C@@H]1[C@H](O)[C@@H](C)/C=C/C=C/C=C/C=C/C=C/C=C/C=C/[C@H](O[C@@H]2O[C@H](C)[C@@H](O)[C@H](N)[C@@H]2O)C[C@@H]2O[C@](O)(C[C@@H](O)C[C@@H](O)[C@H](O)CC[C@@H](O)C[C@@H](O)CC(=O)O[C@H]1C)C[C@H](O)[C@H]2C(=O)O [AMPHOTERICIN B]	inactive	inactive	Active	0.5 (≈ 0.541 µM)	Active	inactive	inactive	1 (≈ 1.08 µM)	0.5 (≈ 0.541 µM)	1 (≈ 1.08 µM)	inactive	0.5 (≈ 0.541 µM)	inactive							
CC[C@H](C)C[C@H](C)CCCCCCCCC(=O)N[C@H]1C[C@@H](O)[C@@H](NCCN)NC(=O)[C@@H]2[C@@H](O)CCN2C(=O)[C@H]([C@H](O)CCN)NC(=O)[C@H]([C@H](O)[C@@H](O)c2ccc(O)cc2)NC(=O)[C@@H]2C[C@@H](O)CN2C(=O)[C@H]([C@@H](C)O)NC1=O [CASPOFUNGIN]	inactive	inactive	Active		Active		Active						Active	Active	≤ 0.03	0.25 (≈ 0.229 µM)	0.125 (≈ 0.114 µM)	Active	0.25 (≈ 0.229 µM)	0.25 (≈ 0.229 µM)
